The values that follow come from ChEMBL document CHEMBL1146028, “Dibasic non-imidazole histamine H3 receptor antagonists with a rigid biphenyl scaffold” (Bioorg Med Chem Lett, 2006).

Active and inactive are the calls of the source. The calls are words filed in the database; no cut-off is given here.

In assay [1] the target is Histamine H3 receptor (Cavia porcellus) (UniProt Q9JI35). As to the kind of experiment: Activity at histamine H3 receptor assessed as RAMHA-induced inhibition of electrically-stimulated guinea pig isolated ileum. The class given is functional, tissue-based. As to conditions: filed as antagonist.
Assay [2] addresses T1, Histamine H3 receptor (Homo sapiens, UniProt Q9Y5N1). The experiment in a line: Displacement of [3H]RAMHA from human histamine H3 receptor transfected in SK-N-MC cells. The class given is cell-based. The method in brief:
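Membranes from SK-N-MC cells stably expressing human H3 receptor, incubated 60 min at room temperature with 0.5 nM [3H](R)-α-methylhistamine in 50 mM Tris–HCl/5 mM EDTA, pH 7.4; compounds 0.01 nM–10 µM. Filtration, two ice-cold washes, scintillation counting. Non-specific binding: 10 µM histamine. IC50 estimated from displacement curves.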
(In a radioligand displacement assay an active substance lowers the binding of a labelled ligand.)

The target in assay [3] is Histamine H2 receptor (Cavia porcellus) (UniProt P47747). As to the kind of experiment: Activity at histamine H2 receptor in isolated guinea pig atrium up to 10 uM. The class given is functional, tissue-based. The following applies: Cardiac atrium.
In assay [4] the target is Histamine H1 receptor (Cavia porcellus) (UniProt P31389). As to the kind of experiment: Activity at histamine H1 receptor in isolated guinea pig ileum up to 10 uM. The class given is functional, tissue-based.
Assay [5] addresses Histamine H3 receptor (Rattus norvegicus, UniProt Q9QYN8). As to the kind of experiment: Displacement of [3H]RAMHA from histamine H3 receptor in rat brain membranes. Type of assay: cell membranes. The method in brief: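 Rat cerebral cortex membranes incubated 60 min at room temperature with 0.5 nM [3H](R)-α-methylhistamine in 50 mM Tris–HCl/0.5 mM EDTA/50 mM NaCl, pH 7.4; compounds 0.01 nM–10 µM. Rapid filtration, two ice-cold buffer washes, scintillation counting. Non-specific binding: 10 µM thioperamide. IC50 from displacement curves; mean of three experiments.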

Assay [6] has as its target T2, Acetylcholinesterase (Rattus norvegicus) (UniProt P37136).
T2 sequence (whole entry): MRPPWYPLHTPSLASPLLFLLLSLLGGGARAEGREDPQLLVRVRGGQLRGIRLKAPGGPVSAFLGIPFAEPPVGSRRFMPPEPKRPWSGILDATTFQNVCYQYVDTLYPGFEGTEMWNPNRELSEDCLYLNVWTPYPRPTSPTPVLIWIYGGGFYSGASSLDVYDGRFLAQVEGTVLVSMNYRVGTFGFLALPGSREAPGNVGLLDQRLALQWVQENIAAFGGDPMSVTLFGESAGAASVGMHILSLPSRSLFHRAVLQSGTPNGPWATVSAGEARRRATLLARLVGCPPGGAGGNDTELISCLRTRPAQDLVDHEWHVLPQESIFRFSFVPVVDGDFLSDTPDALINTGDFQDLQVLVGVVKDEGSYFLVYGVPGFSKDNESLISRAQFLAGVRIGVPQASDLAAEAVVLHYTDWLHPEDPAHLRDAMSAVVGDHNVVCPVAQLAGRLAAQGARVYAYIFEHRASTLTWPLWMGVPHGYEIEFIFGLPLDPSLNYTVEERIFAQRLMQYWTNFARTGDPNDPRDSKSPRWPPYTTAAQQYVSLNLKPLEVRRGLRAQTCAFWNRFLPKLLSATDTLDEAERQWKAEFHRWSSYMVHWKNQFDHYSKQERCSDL
As to the kind of experiment: Inhibition of AChE in rat brain at 10 uM. The class given is tissue-based.

Assay [7] deals with T1, Histamine H3 receptor. As to the kind of experiment: Antagonist activity against histamine H3 receptor assessed as beta galactosidase reporter gene transactivation in SK-N-MC cells. The class given is functional, cell-based. The method in brief:
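SK-N-MC cells expressing human H3 receptor; compounds (0.1 nM–10 µM) added to media, 5 min later forskolin (5 µM) and cumulative (R)-α-methylhistamine (0.1 nM–1 µM). After 6 h at 37 °C, cells lysed (0.5% Triton, 40 mM β-mercaptoethanol); read-out by absorbance 570 nm after overnight incubation at 20 °C.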

T1 sequence (Q9Y5N1 whole entry): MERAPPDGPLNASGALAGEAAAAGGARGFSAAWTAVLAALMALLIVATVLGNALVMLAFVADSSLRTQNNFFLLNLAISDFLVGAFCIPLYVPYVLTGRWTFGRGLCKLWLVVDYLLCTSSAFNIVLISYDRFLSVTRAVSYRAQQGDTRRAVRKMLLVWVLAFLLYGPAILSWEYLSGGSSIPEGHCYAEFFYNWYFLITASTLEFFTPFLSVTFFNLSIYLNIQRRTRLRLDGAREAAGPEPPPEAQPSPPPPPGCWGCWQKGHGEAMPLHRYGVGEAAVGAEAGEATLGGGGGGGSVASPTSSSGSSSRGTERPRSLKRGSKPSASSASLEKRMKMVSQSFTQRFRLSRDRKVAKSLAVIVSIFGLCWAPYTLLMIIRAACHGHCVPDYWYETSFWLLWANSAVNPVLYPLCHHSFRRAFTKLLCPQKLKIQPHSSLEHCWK
Sequence of Histamine H3 receptor (Cavia porcellus) (Q9JI35 whole entry): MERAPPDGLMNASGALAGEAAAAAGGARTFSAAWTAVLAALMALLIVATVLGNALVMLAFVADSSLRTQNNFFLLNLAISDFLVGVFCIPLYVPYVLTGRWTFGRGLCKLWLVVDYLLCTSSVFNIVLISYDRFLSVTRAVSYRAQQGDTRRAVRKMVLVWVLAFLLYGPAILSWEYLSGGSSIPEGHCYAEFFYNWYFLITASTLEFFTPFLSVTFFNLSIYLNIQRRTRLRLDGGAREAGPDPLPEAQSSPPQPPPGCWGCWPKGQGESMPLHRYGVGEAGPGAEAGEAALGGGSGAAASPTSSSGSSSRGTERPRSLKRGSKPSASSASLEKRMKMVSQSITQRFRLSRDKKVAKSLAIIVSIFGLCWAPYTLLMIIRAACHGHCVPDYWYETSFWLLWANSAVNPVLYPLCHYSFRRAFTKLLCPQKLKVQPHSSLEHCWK
Sequence of Histamine H1 receptor (Cavia porcellus) (P31389 whole entry): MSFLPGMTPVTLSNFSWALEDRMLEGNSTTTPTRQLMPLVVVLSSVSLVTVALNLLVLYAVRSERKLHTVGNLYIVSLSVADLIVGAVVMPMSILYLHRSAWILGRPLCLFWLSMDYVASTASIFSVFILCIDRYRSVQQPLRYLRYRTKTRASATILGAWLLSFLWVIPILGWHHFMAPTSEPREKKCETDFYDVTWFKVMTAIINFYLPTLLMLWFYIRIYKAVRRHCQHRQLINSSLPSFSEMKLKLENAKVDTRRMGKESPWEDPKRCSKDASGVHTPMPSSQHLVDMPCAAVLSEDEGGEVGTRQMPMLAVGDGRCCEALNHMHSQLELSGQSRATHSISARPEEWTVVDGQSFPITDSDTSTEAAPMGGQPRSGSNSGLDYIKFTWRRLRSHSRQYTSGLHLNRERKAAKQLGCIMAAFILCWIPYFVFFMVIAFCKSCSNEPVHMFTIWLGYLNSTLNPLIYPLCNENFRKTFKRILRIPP
Sequence of Histamine H3 receptor (Rattus norvegicus, UniProt Q9QYN8) (Q9QYN8 whole entry): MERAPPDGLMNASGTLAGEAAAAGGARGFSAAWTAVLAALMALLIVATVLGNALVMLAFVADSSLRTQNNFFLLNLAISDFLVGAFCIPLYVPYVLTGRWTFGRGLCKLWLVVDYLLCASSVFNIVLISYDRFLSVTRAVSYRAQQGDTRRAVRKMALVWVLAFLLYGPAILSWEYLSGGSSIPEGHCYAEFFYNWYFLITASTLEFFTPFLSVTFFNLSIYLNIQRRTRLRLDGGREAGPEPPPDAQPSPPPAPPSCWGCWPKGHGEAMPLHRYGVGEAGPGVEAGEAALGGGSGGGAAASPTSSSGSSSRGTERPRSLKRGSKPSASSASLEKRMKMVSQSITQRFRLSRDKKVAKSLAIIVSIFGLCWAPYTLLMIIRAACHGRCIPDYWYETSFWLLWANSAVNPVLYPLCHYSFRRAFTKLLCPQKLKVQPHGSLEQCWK
Sequence of Histamine H2 receptor (Cavia porcellus) (P47747 whole entry): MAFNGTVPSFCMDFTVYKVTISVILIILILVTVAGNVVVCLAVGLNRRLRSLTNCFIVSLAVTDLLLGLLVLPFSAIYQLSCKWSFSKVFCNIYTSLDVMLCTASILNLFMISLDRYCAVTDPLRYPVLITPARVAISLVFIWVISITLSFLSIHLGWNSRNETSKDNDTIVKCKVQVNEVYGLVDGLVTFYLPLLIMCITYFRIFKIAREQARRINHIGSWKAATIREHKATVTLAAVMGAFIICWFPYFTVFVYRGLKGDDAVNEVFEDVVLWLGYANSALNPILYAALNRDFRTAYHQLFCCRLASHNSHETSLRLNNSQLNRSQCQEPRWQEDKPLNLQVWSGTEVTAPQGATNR

With `CC1CC(C)CN(Cc2ccc(-c3ccc(CN4CC(C)CC(C)C4)cc3)cc2)C1` (stereo not drawn), the Activity entry in assay [1] was “Antagonist”. For the same compound, the Ki in assay [2] is 398 nM; in assay [5], 676 nM. Further, the outcome in assay [3] and in assay [4] was inactive.

`c1cc(-c2ccc(CN3CCCCC3)cc2)ccc1CNC1CCCCC1`: the Activity result in assay [1] was “Antagonist”. Further, the Ki was 1.7 nM in assay [2] and 9.12 nM in assay [5]. Also, the result in assay [3] and in assay [4] was inactive. Moreover, in assay [6], the inhibition was found to be 50%.

Consider `CC(=O)N1CCN(Cc2ccc(-c3ccc(CN4CCCCC4)cc3)cc2)CC1`, for which the Activity result in assay [1] was “Antagonist”. Further, the inhibition constant (Ki) was 6.31 nM in assay [2] and 46.8 nM in assay [5]. Further, the outcome in assay [3] and in assay [4] was inactive.

With `c1cc(-c2ccc(CN3CCOCC3)cc2)ccc1CN1CCOCC1`, the Activity entry in assay [1] was “Antagonist”. The Ki in assay [2] was 12.3 nM; in assay [5] it was 81.3 nM. The result in assay [3] and in assay [4] was inactive.

Regarding `CN(Cc1ccc(-c2ccc(CN(C)C3CCCCC3)cc2)cc1)C1CCCCC1`, the Activity entry in assay [1] is “Antagonist”. Moreover, the Ki was 37.2 nM in assay [2] and 214 nM in assay [5]. The outcome in assay [3] and in assay [4] was inactive.

`CC1CCN(Cc2ccc(-c3ccc(CN4CCC(C)CC4)cc3)cc2)CC1`: in assay [1], the Activity entry is “Antagonist”. In addition, the Ki in assay [2] is 6.17 nM; in assay [5], 15.1 nM. The result in assay [3] and in assay [4] was inactive. For the same compound, the inhibition in assay [6] was 50%.

Consider `c1cc(-c2ccc(CNC3CCCCC3)cc2)ccc1CNC1CCCCC1`, for which the Activity result in assay [1] is “Antagonist”. Moreover, the figures for the Ki in assay [2] and in assay [5] were 562 nM and 2090 nM, respectively. Besides, the outcome in assay [3] and in assay [4] was inactive.

Take `CC(=O)N1CCN(Cc2ccc(-c3ccc(CN4CCN(C(C)=O)CC4)cc3)cc2)CC1`: in assay [1], the Activity entry was “Antagonist”. Besides, the Ki was 1410 nM in assay [2] and 3890 nM in assay [5]. For the same compound, the result in assay [3] and in assay [4] was inactive.

In the case of `c1cc(-c2ccc(CN3CCCCC3)cc2)ccc1CN1CCCCC1`, the Activity result in assay [1] is “Antagonist”. Besides, the Ki in assay [2] is 0.339 nM; in assay [5] it was 1.2 nM. Further, in assay [7], the negative logarithm of the Kb (pKb) amounted to 8.77. In addition, the result in assay [3] and in assay [4] was inactive.

Consider `CCCCCNCc1ccc(-c2ccc(CNCCCCC)cc2)cc1`, for which the Activity result in assay [1] is “Antagonist”. Moreover, the inhibition constant Ki in assay [2] is 759 nM; in assay [5], 3310 nM. Besides, the outcome in assay [3] and in assay [4] was inactive.

`NCc1ccc(-c2ccc(CN)cc2)cc1`: the Activity result in assay [1] is “Antagonist”. In addition, the Ki in assay [2] was 4470 nM; in assay [5] it was 8710 nM. In addition, the result in assay [3] and in assay [4] was inactive.

`CN(C)Cc1ccc(-c2ccc(CN(C)C)cc2)cc1`: the Activity entry in assay [1] is “Antagonist”. In addition, the results for the Ki in assay [2] and in assay [5] were 1.86 nM and 6.61 nM, respectively. In addition, the outcome in assay [3] and in assay [4] was inactive.

Turning to `O=C1CCCCN1Cc1ccc(-c2ccc(CN3CCCCC3)cc2)cc1`, the Activity result in assay [1] is “Antagonist”. The Ki in assay [2] was 46.8 nM; in assay [5], 115 nM. Also, the result in assay [3] and in assay [4] was inactive.

As to `c1cc(-c2ccc(CCN3CCCCC3)cc2)ccc1CCN1CCCCC1`, the Activity entry in assay [1] was “Antagonist”. The Ki in assay [2] is 1.17 nM; in assay [5], 3.98 nM. Further, the outcome in assay [3] and in assay [4] was inactive.

`c1cc(CN2CCCCC2)ccc1CN1CCCCC1`: the Activity entry in assay [1] was “Antagonist”. Further, the figures for the inhibition constant (Ki) in assay [2] and in assay [5] were 1230 nM and 4070 nM, respectively. Further, the outcome in assay [3] and in assay [4] was inactive.

In general, Ki refers to a measure of affinity in units of concentration, obtained from inhibition or displacement. Lower therefore signals a stronger hold on the target. One may read the inhibition as the drop in the measured response relative to a control, in per cent. A word on the pKb: it is the Kb on a negative log10 scale, so that one unit is a factor of ten.
